# pIC50, pKi: −log10 of the molar value. The source made the active and inactive calls. The rule behind the calls is not given here.
# Experiments:
# [1] = target: PRMT5/MEP50 complex (Homo sapiens, UniProt O14744); assay: Displacement of fluorophore-labeled RIOK1 from human PRMT5/WDR77 hetero octameric complex expressed in Sf9 cells by competition fluorescence polarization (FP) assay
# [2] = Stability in human plasma assessed as compound remaining relative to control; format: ADME, cell-free
# [3] = Stability in mouse plasma assessed as compound remaining relative to control; format: ADME, cell-free
# [4] = Solubility in PBS buffer; format: physicochemical
# [5] = target: Methylosome protein WDR77 (Homo sapiens) (UniProt Q9BQA1); assay: Binding affinity to human wild type WDR77 assessed as increase in protein mass by deconvoluted mass spectra analysis
# Method in brief: (§1)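 Purified untagged PRMT5:WDR77 (Sf9 co-expressed) exchanged into 10 mM HEPES 7.4, 150 mM NaCl, 1 mM TCEP. Protein diluted to 10 μM; 10 μL protein plus 1 μL compound (0.5 mM stock in DMSO) or DMSO in 90 μL buffer, 4 h at RT. Intact mass by LC-ToF on C4 column at 80 °C, positive ESI, spectra deconvoluted by MaxEnt1.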
# [6] = test system: Protein arginine N-methyltransferase 5 (Homo sapiens), O14744 [C278A]; assay: Binding affinity to human PRMT5 C278A mutant assessed as increase in protein mass by deconvoluted mass spectra analysis; method in brief: as §1
# [7] = Displacement of fluorophore-labeled RIOK1 from human PRMT5 C278A mutant/WDR77 hetero octameric complex expressed in Sf9 cells by competition fluorescence polarization (FP) assay
# Method in brief: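 Competition FP with Sf9-expressed untagged PRMT5:WDR77 (WT or C278A) at 200 nM protomer and 10 nM fluorophore-labeled RIOK1 PBM peptide probe. […] Incubated at RT, read at 40 min, 8-point dose range, triplicate. Normalized to DMSO (100) and unlabeled peptide control at 20 μM (0).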
# [8] = target: T1, Protein arginine N-methyltransferase 5 (Homo sapiens, UniProt O14744); assay: Binding affinity to human wild type PRMT5 assessed as increase in protein mass by deconvoluted mass spectra analysis; method in brief: as §1
# [9] = target: PRMT5/MEP50 complex (Homo sapiens) (UniProt O14744+Q9BQA1); assay: Displacement of full-length pICIn protein from human PRMT5/WDR77 hetero octameric complex at 2 uM pretreated by SPR competition assay
# [10] = target: T1, Protein arginine N-methyltransferase 5; assay: Covalent inhibition of human PRMT5 assessed as initial binding constant by LC-MS analysis
# [11] = Disruption of human N-terminal SmBiT peptide-tagged PRMT5/N-terminal LgBiT tagged RIOK1 complex expressed in intact HEK293T cells measured after 40 mins by NanoBiT assay; format: cell-based; details: HEK-293T
# [12] = target: T1, Protein arginine N-methyltransferase 5; assay: Covalent inhibition of human PRMT5 assessed maximum potential inactivation rate by LC-MS analysis
# [13] = target: T1, Protein arginine N-methyltransferase 5; assay: Covalent inhibition of human PRMT5 assessed as Kinact/Ki ratio by LC-MS analysis
# Chain of PRMT5/MEP50 complex (O14744 whole entry): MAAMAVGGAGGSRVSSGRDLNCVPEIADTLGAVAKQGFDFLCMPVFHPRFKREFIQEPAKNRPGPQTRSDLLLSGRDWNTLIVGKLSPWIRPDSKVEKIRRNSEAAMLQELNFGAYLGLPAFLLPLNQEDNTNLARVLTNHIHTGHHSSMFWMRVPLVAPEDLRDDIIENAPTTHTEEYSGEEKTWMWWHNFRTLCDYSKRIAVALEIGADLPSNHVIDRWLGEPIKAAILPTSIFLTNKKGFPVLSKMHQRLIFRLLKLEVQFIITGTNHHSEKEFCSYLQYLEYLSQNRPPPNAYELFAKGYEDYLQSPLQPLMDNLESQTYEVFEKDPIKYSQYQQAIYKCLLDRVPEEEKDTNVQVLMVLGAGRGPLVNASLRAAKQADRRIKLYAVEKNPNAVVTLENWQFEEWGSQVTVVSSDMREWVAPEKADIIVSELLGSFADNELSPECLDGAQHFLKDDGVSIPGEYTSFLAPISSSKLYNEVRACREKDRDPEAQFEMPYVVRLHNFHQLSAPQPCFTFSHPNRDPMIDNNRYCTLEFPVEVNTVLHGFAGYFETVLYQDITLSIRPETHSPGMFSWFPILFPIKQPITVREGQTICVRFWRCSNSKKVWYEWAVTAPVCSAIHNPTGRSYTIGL
# Chain of PRMT5/MEP50 complex (Q9BQA1 whole entry, further chain): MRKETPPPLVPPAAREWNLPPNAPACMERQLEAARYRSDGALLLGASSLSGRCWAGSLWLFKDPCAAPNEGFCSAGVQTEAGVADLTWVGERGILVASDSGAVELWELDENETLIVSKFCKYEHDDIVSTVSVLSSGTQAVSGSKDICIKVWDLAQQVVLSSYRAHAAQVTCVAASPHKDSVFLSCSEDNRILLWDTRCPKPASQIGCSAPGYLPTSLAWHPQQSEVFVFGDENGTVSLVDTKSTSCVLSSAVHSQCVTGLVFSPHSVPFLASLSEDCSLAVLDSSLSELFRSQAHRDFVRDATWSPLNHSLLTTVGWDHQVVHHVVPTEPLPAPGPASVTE
# T1 sequence (O14744 whole entry): as the sequence (O14744 whole entry) above
# Chain of Methylosome protein WDR77 (Homo sapiens) (Q9BQA1 whole entry): as the sequence (Q9BQA1 whole entry, further chain) above
# Chain of Protein arginine N-methyltransferase 5 (Homo sapiens), O14744 [C278A] (O14744 whole entry C278A): as the sequence (O14744 whole entry) above, with C278A counted along it
Structure (SMILES),pIC50 [1],Stabilty [2],Stabilty [3],solubility [4],further results
Cc1ccc(NC(=O)Cn2ncc(Cl)c(Cl)c2=O)cc1S(=O)(=O)NCCc1cccnc1,5.34,100%,21%,88 µM,
O=C(Cn1ncc(Cl)c(Cl)c1=O)Nc1cccc(S(=O)(=O)NCCc2ccccn2)c1,4.72,,,19 µM,
COc1ccc(NC(=O)Cn2ncc(Cl)c(Cl)c2=O)cc1S(=O)(=O)NCCc1ccccn1,4.63,,,96 µM,
Cc1ccc(NC(=O)Cn2ncc(F)c(Cl)c2=O)cc1S(=O)(=O)NCCc1ccccn1,6.43,,,,
Cc1ccc(NC(=O)Cn2ncc(Cl)c(Cl)c2=O)cc1S(=O)(=O)NCCc1ccccn1,5.66,,,,Activity [5]: inactive; Activity [6]: inactive; pIC50 [7]: < 4.00; Activity [8]: Active; Activity [9]: Active; pKi [10]: 5.10
Cc1cc(NC(=O)Cn2ncc(Cl)c(Cl)c2=O)cc(S(=O)(=O)NCCc2ccccn2)c1C,5.60,,,3.7 µM,
Cc1ccc(NC(=O)Cn2nccc(Cl)c2=O)cc1S(=O)(=O)NCCc1ccccn1,< 3.70,,,,pIC50 [11]: < 4.00
Cc1ccc(N(C)C(=O)Cn2ncc(Cl)c(Cl)c2=O)cc1S(=O)(=O)NCCc1ccccn1,< 3.70,89%,86%,86 µM,
Cc1cnc(NC(=O)Cn2ncc(Cl)c(Cl)c2=O)cc1S(=O)(=O)N(C)C,,,,7.6 µM,
Cc1ccc(N(C)C(=O)[C@H](C)n2ncc(Cl)cc2=O)cc1S(=O)(=O)NCCc1ccccn1,< 3.70,,,114 µM,
Cc1ccc(NC(=O)C(C)n2ncc(Cl)c(C)c2=O)cc1S(=O)(=O)NCCc1ccccn1 (racemic),< 3.70,,,,
Cc1ncc(NC(=O)Cn2ncc(Cl)c(Cl)c2=O)cc1S(=O)(=O)N1CCCN(C)CC1,< 3.70,70%,3%,96 µM,
Cc1ccc(NC(=O)Cn2ncc(F)c(C)c2=O)cc1S(=O)(=O)NCCc1ccccn1,4.14,,,,
Cc1ccc(NC(=O)Cn2ncc(Cl)c(Cl)c2=O)cc1S(=O)(=O)N(C)C,4.85,,,,
Cc1ccc(NC(=O)Cn2ncc(F)cc2=O)cc1S(=O)(=O)NCCc1ccccn1,4.45,,,,pKi [10]: 4.24
Cc1ccc(NC(=O)Cn2ncc(Cl)c(Cl)c2=O)cc1S(=O)(=O)NCCc1ccncc1,5.60,92%,2%,93 µM,
CN(C)S(=O)(=O)N1CCCC(NC(=O)Cn2ncc(Cl)c(Cl)c2=O)C1 (stereo not given),< 3.70,,,98 µM,
Cc1cc(C)c(S(=O)(=O)NCCc2ccccn2)cc1NC(=O)Cn1ncc(Cl)c(Cl)c1=O,5.21,,,14 µM,
O=C(NC[C@H](O)CN1CCc2ccccc2C1)c1cc(NC2COC2)ncn1,,,,101 µM,
Cc1ccc(NC(=O)Cn2ncc(Cl)c(Cl)c2=O)c(C)c1S(=O)(=O)NCCc1ccccn1,4.41,,,7.8 µM,
CCc1ccc(NC(=O)Cn2ncc(Cl)c(Cl)c2=O)cc1S(=O)(=O)NCCc1ccccn1,5.38,,,12 µM,
Cc1ccc(NC(=O)Cn2ncc(Cl)c(Cl)c2=O)cc1S(=O)(=O)N1CCCCC1,4.90,,,0.8 µM,
Cc1ccc(NC(=O)Cn2ncc(Cl)c(Cl)c2=O)cc1S(=O)(=O)N1CCCN(C)CC1,5.27,84%,0%,98 µM,
Cc1ccc(NC(=O)[C@@H](C)n2ncc(Cl)c(Cl)c2=O)cc1S(=O)(=O)NCCc1ccccn1,4.26,95%,97%,70 µM,Kinact [12]: 1.05 min⁻¹; pKi [10]: 4.11; Ratio [13]: 226 M⁻¹ s⁻¹
Cc1ccc(NC(=O)Cn2ncc(Cl)cc2=O)cc1S(=O)(=O)NCCc1ccccn1,4.14,,,,pKi [10]: 4.44
Cc1ccc(NC(=O)Cn2ncc(Cl)c(Cl)c2=O)nc1S(=O)(=O)NCCc1ccccn1,5.35,96%,75%,5 µM,
Nc1nc2cc(CC[C@H]3C[C@@H](n4ccc5c(N)ncnc54)[C@H](O)[C@@H]3O)ccc2cc1Br [ONAMETOSTAT],,,,7 µM,
Cc1ccc(NC(=O)[C@H](C)n2ncc(Cl)c(Cl)c2=O)cc1S(=O)(=O)NCCc1ccccn1,6.52,92%,92%,64 µM,Kinact [12]: 1.95 min⁻¹; pKi [10]: 5.70; Ratio [13]: 14600 M⁻¹ s⁻¹
Cc1ccc(NC(=O)Cn2ncc(Cl)c(Cl)c2=O)cc1S(=O)(=O)N1CCN(C)CC1,5.00,72%,0%,89 µM,
